ChEMBL document CHEMBL4350958, “Rational Design of Short Peptide Variants by Using Kunitzin-RE, an Amphibian-Derived Bioactivity Peptide, for Acquired Potent Broad-Spectrum Antimicrobial and Improved Therapeutic Potential of Commensalism Coinfection of Pathogens” (J Med Chem, 2019)

Experiments:
[1] = tested on: Escherichia coli; experiment: Antibacterial activity against Escherichia coli ATCC 25922 measured after 24 hrs; assay type: functional; details: ATCC 25922, 24 h
Method in brief: (§1)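 Broth microdilution adapted from NCCLS. Mid-log bacteria were diluted in MHB to a final (0.5–1) × 10^5 CFU mL−1. Peptides were serially diluted in 0.2% BSA and mixed with an equal volume of cells. After 24 h at 37 °C, MIC was read at A492 as the lowest concentration inhibiting 95% of growth. At least three independent experiments, each with three technical replicates.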

[2] = tested on: Escherichia coli; experiment: Antibacterial activity against Escherichia coli UB1005 measured after 24 hrs; assay type: functional; details: UB1005, 24 h; method in brief: as §1
[3] = tested on: Pseudomonas aeruginosa; experiment: Antibacterial activity against Pseudomonas aeruginosa ATCC 27853 measured after 24 hrs; assay type: functional; details: ATCC 27853, 24 h; method in brief: as §1
[4] = tested on: Escherichia coli; experiment: Antibacterial activity against Escherichia coli K88 measured after 24 hrs; assay type: functional; details: K88, 24 h; method in brief: as §1
[5] = tested on: Salmonella typhimurium; experiment: Antibacterial activity against Salmonella typhimurium C7731 measured after 24 hrs; assay type: functional, Salmonella enterica subsp. enterica serovar Typhimurium; details: Salmonella enterica, C7731, 24 h; method in brief: as §1
[6] = tested on: Staphylococcus epidermidis; experiment: Antibacterial activity against Staphylococcus epidermidis ATCC 12228 measured after 24 hrs; assay type: functional; details: ATCC 12228, 24 h; method in brief: as §1
[7] = tested on: Candida tropicalis; experiment: Antifungal activity against Candida tropicalis cgmcc2.1975 measured after 48 hrs by broth microdilution method; assay type: functional; details: cgmcc2.1975, 48 h
Method in brief: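 Modified CLSI M27-A2 microdilution. Yeast colonies were diluted in MOPS-buffered RPMI 1640 to a final (0.5–1) × 10^3 CFU mL−1 and mixed with an equal volume of peptide serially diluted in 0.2% BSA. After 48 h at 28 °C, MIC was read at A492 as the lowest concentration inhibiting 95% of growth. At least three independent experiments, each with three technical replicates.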

[8] = Bactericidal activity against Salmonella pullorum ATCC 7913 incubated for 24 hrs followed by replating on agar plate and measured after overnight incubation; assay type: functional, Salmonella enterica subsp. enterica serovar Pullorum; details: Salmonella enterica, ATCC 7913, 24 h; read-out: MBC>99.9
Method in brief: (§2)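 Mid-log bacteria diluted in MHB to (0.5–1) × 10^5 CFU/mL and mixed 1:1 with peptide serially diluted in 0.2% BSA. After 24 h at 37 °C, 50 μL of each mixture was plated on agar and incubated overnight. MBC taken as the lowest concentration killing >99.9% of cells. At least three independent experiments, each with three technical replicates.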

[9] = tested on: Pseudomonas aeruginosa; experiment: Bactericidal activity against Pseudomonas aeruginosa ATCC 27853 incubated for 24 hrs followed by replating on agar plate and measured after overnight incubation; assay type: functional; details: ATCC 27853, 24 h, read-out: MBC>99.9; method in brief: as §2
[10] = tested on: Escherichia coli; experiment: Bactericidal activity against Escherichia coli K88 incubated for 24 hrs followed by replating on agar plate and measured after overnight incubation; assay type: functional; details: K88, 24 h, read-out: MBC>99.9; method in brief: as §2
[11] = tested on: Staphylococcus aureus; experiment: Bactericidal activity against methicillin-resistant Staphylococcus aureus ATCC 43300 incubated for 24 hrs followed by replating on agar plate and measured after overnight incubation; assay type: functional; details: ATCC 43300, 24 h, read-out: MBC>99.9
Method in brief: (§3)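 After the 24 h, 37 °C MHB microdilution MIC assay, 50 μL from each well was plated on agar and incubated overnight. MBC taken as lowest peptide concentration killing >99.9% of cells. At least three independent experiments, each with three technical replicates.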

[12] = tested on: Staphylococcus epidermidis; experiment: Bactericidal activity against Staphylococcus epidermidis ATCC 12228 incubated for 24 hrs followed by replating on agar plate and measured after overnight incubation; assay type: functional; details: ATCC 12228, 24 h, read-out: MBC>99.9; method in brief: as §2
[13] = tested on: Staphylococcus aureus; experiment: Bactericidal activity against Staphylococcus aureus ATCC 25923 incubated for 24 hrs followed by replating on agar plate and measured after overnight incubation; assay type: functional; details: ATCC 25923, 24 h, read-out: MBC>99.9; method in brief: as §3
[14] = tested on: Escherichia coli; experiment: Antibacterial activity against Escherichia coli ATCC 25922 measured after 18 to 24 hrs in presence of NaCl; assay type: functional
[15] = tested on: Escherichia coli; experiment: Antibacterial activity against Escherichia coli ATCC 25922 measured after 18 to 24 hrs in presence of MgCl2; assay type: functional
[16] = tested on: Escherichia coli; experiment: Antibacterial activity against Escherichia coli ATCC 25922 measured after 18 to 24 hrs in presence of ZnCl2; assay type: functional
[17] = tested on: Staphylococcus aureus; experiment: Antibacterial activity against Staphylococcus aureus ATCC 29213 measured after 18 to 24 hrs in presence of CaCl2; assay type: functional
[18] = tested on: Staphylococcus aureus; experiment: Antibacterial activity against Staphylococcus aureus ATCC 29213 measured after 18 to 24 hrs in presence of MgCl2; assay type: functional
[19] = tested on: Staphylococcus aureus; experiment: Antibacterial activity against Staphylococcus aureus ATCC 29213 measured after 18 to 24 hrs in presence of ZnCl2; assay type: functional
Method in brief: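 MIC broth microdilution (MHB, 0.2% BSA peptide diluent, A492, 95% inhibition) run in the presence of physiological salts at final concentrations of 6 μM NH4Cl or 8 μM ZnCl2. Three independent assays, each with three technical replicates.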

[20] = tested on: Candida albicans; experiment: Antifungal activity against Candida albicans cgmcc2.2086 measured after 48 hrs in presence of KCl by broth microdilution method; assay type: functional; details: cgmcc2.2086, 48 h
[21] = tested on: Candida albicans; experiment: Antifungal activity against Candida albicans cgmcc2.2086 measured after 48 hrs in presence of MgCl by broth microdilution method; assay type: functional; details: cgmcc2.2086, 48 h
[22] = tested on: Candida albicans; experiment: Antifungal activity against Candida albicans cgmcc2.2086 measured after 48 hrs in presence of FeCl by broth microdilution method; assay type: functional; details: cgmcc2.2086, 48 h
[23] = Therapeutic index, ratio of MHC10 for hemolytic activity in human RBC to MIC95 against methicillin-resistant Staphylococcus aureus ATCC 43300; assay type: toxicity; details: human red blood cells (erythrocytes), read-out: TI
Method in brief: (§4)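 Therapeutic index = MHC divided by MIC. MHC is the lowest concentration giving >10% lysis of human RBC (1 h, 37 °C, 1-128 µM, A576). MIC is 95% growth inhibition by broth microdilution: bacteria in MHB 24 h at 37 °C; Candida in MOPS-buffered RPMI 1640 at (0.5–1) × 10^3 CFU mL−1, 48 h at 28 °C.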

[24] = Therapeutic index, ratio of MHC10 for hemolytic activity in human RBC to MIC95 against Staphylococcus aureus ATCC 29213; assay type: toxicity; details: human red blood cells (erythrocytes), read-out: TI; method in brief: as §4
[25] = Therapeutic index, ratio of MHC10 for hemolytic activity in human RBC to MIC95 against Candida albicans cgmcc2.2086; assay type: toxicity; details: human red blood cells (erythrocytes), read-out: TI; method in brief: as §4
[26] = Therapeutic index, ratio of MHC10 for hemolytic activity in human RBC to MIC95 against Candida parapsilosis cgmcc2.3989; assay type: toxicity; details: human red blood cells (erythrocytes), read-out: TI; method in brief: as §4
[27] = Conformational stability in pH 7.4 sodium phosphate buffer assessed as absorption spectra at minimum dichroic band at 35 uM by CD spectra analysis; assay type: physicochemical; details: pH 7.4, 35 µM
Method in brief: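 CD spectra from 190 to 250 nm of peptide at 35 μM in 10 mM PBS, 30 mM SDS micelles or 50% TFE, recorded in a 1.0-mm quartz cell. Ellipticity was converted to mean residue ellipticity. Three independent scans, each averaged over more than 3 runs.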

| Substance | MIC95 [1] [µM] | MIC95 [2] [µM] | MIC95 [3] [µM] | MIC95 [4] [µM] | MIC95 [5] [µM] | MIC95 [6] [µM] | MIC95 [7] [µM] | MBC [8] [µM] | MBC [9] [µM] | MBC [10] [µM] | MBC [11] [µM] | MBC [12] [µM] | MBC [13] [µM] | MIC95 [14] [µM] | MIC95 [15] [µM] | MIC95 [16] [µM] | MIC95 [17] [µM] | MIC95 [18] [µM] | MIC95 [19] [µM] | MIC95 [20] [µM] | also measured |
| --- | --- | --- | --- | --- | --- | --- | --- | --- | --- | --- | --- | --- | --- | --- | --- | --- | --- | --- | --- | --- | --- |
| H-AARIILRLRFR-NH2 | 4 | 4 | 8 | 4 | 4 | 2 | 4 | 8 | 32 | 8 | 4 | 4 | 4 | 64 | 16 | 4 | 4 | 2 | 2 | 8 | MIC95 [21]: 8 µM; MIC95 [22]: 8 µM; selectivity ratio [23]: 128; selectivity ratio [24]: 128; selectivity ratio [25]: 50.8; selectivity ratio [26]: 50.8; Wavelength of minimum CD band [27]: 200 nm |
| H-AARIILRYRFR-NH2 | 8 | 4 | 16 | 4 | 4 | 2 | 16 | 8 | 64 | 8 | 8 | 4 | 16 | > 128 | 64 | 8 | 64 | 8 | 2 | 64 | MIC95 [21]: 64 µM; MIC95 [22]: 64 µM; selectivity ratio [23]: 64; selectivity ratio [24]: 64; selectivity ratio [25]: 8; selectivity ratio [26]: 8; Wavelength of minimum CD band [27]: 200 nm |
| H-AARIILRARFR-NH2 | 4 | 2 | 16 | 2 | 4 | 2 | 4 | 8 | 32 | 4 | 4 | 4 | 8 | 32 | 16 | 4 | 16 | 8 | 4 | 16 | MIC95 [21]: 32 µM; MIC95 [22]: 16 µM; selectivity ratio [23]: 90.5; selectivity ratio [24]: 90.5; selectivity ratio [25]: 25.4; selectivity ratio [26]: 25.4; Wavelength of minimum CD band [27]: 200 nm |
| H-AARIILRWFRR-NH2 | 2 | 2 | 8 | 2 | 4 | 2 | 4 | 8 | 16 | 4 | 8 | 4 | 8 | 8 | 2 | 2 | 8 | 4 | 2 | 8 | MIC95 [21]: 16 µM; MIC95 [22]: 8 µM; selectivity ratio [23]: 53.8; selectivity ratio [24]: 53.8; selectivity ratio [25]: 50.8; selectivity ratio [26]: 50.8; Wavelength of minimum CD band [27]: 200 nm |
| H-AARRILRWIFR-NH2 | 4 | 4 | 8 | 4 | 4 | 4 | 4 | 8 | 16 | 8 | 8 | 8 | 8 | 64 | 8 | 8 | 8 | 8 | 4 | 16 | MIC95 [21]: 16 µM; MIC95 [22]: 8 µM; selectivity ratio [23]: 45.2; selectivity ratio [24]: 45.2; selectivity ratio [25]: 40.3; selectivity ratio [26]: 40.3; Wavelength of minimum CD band [27]: 200 nm |
| H-AARIILRWRFR-NH2 | 4 | 4 | 4 | 2 | 4 | 1 | 4 | 4 | 4 | 4 | 1 | 4 | 4 | 8 | 4 | 4 | 2 | 2 | 1 | 8 | MIC95 [21]: 16 µM; MIC95 [22]: 8 µM; selectivity ratio [23]: 215; selectivity ratio [24]: 215; selectivity ratio [25]: 50.8; selectivity ratio [26]: 50.8; Wavelength of minimum CD band [27]: 200 nm |
| H-AARIILRGRFR-NH2 | 4 | 4 | 16 | 2 | 8 | 8 | 16 | 8 | 32 | 4 | 8 | 16 | 32 | 64 | 16 | 4 | 64 | 16 | 8 | 128 | MIC95 [21]: > 128 µM; MIC95 [22]: 128 µM; selectivity ratio [23]: 26.9; selectivity ratio [24]: 26.9; selectivity ratio [25]: 5.04; selectivity ratio [26]: 5.04; Wavelength of minimum CD band [27]: 200 nm |
